Test results as given in ChEMBL document CHEMBL4196066, “Design and synthesis of furyl/thineyl pyrroloquinolones based on natural alkaloid perlolyrine, lead to the discovery of potent and selective PDE5 inhibitors” (Eur J Med Chem, 2018).

Assays:
[1] = biological target: cGMP-dependent 3',5'-cyclic phosphodiesterase (Homo sapiens) (UniProt O00408); test: Inhibition of N-terminal FLAG-tagged human PDE2A1 (2 to 941 residues) expressed in Baculovirus infected Sf9 insect cells at 250 uM using FAM-cAMP as substrate after 1 hr by fluorescence polarization assay relative to control
[2] = biological target: cGMP-dependent 3',5'-cyclic phosphodiesterase (Homo sapiens) (UniProt O00408); test: Inhibition of N-terminal FLAG-tagged human PDE2A1 (2 to 941 residues) expressed in Baculovirus infected Sf9 insect cells at 8 uM using FAM-cAMP as substrate after 1 hr by fluorescence polarization assay relative to control
[3] = Cmax in Wistar rat at 2 mg/kg, iv; format: ADME, organism-based; set-up: dose 2 mg/kg, route intravenous; settings: in vivo
Homo sapiens [4] = organism: Homo sapiens; test: Selectivity ratio of IC50 for N-terminal GST-tagged full length recombinant human PDE1A to IC50 for N-terminal GST-tagged full length recombinant human PDE5A1 catalytic domain
[5] = Half life in Wistar rat at 15 mg/kg, po; format: ADME, organism-based; settings: in vivo
Homo sapiens [6] = organism: Homo sapiens; test: Selectivity ratio of IC50 for N-terminal FLAG-tagged human PDE2A1 (2 to 941 residues) to IC50 for N-terminal GST-tagged full length recombinant human PDE5A1 catalytic domain
[7] = biological target: cGMP-inhibited 3',5'-cyclic phosphodiesterase 3B (Homo sapiens) (UniProt Q13370); test: Inhibition of N-terminal GST-tagged recombinant human PDE3B (592 end residues) expressed in Baculovirus infected Sf9 insect cells at 8 uM using FAM-cAMP as substrate after 1 hr by fluorescence polarization assay relative to control
Homo sapiens [8] = organism: Homo sapiens; test: Selectivity ratio of IC50 for N-terminal GST-tagged recombinant human PDE3B (592 end residues) to IC50 for N-terminal GST-tagged full length recombinant human PDE5A1 catalytic domain
[9] = AUC (0 to infinity) in Wistar rat at 2 mg/kg, iv; format: ADME, organism-based; set-up: dose 2 mg/kg, route intravenous, time infinity; settings: in vivo
Thoracic aorta = test: Vasorelaxant activity in norepinephrine-pretreated New Zealand rabbit thoracic aorta assessed as increase in aortic relaxation at 1 uM measured after 15 mins relative to control; format: functional, Oryctolagus cuniculus; set-up: scale not given: the % may be the effect or the level left
Outline: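 Thoracic aortic rings from New Zealand white rabbits were held in Krebs buffer at 2 g resting tension (0%) and equilibrated 2 h. Rings were contracted to maximum with 1 µM norepinephrine (100%). Compounds were added cumulatively at 15 min intervals, with tension recorded 15 min after each dose. Relaxation % = (max − recorded)/(max − 2 g) × 100; n = 1–2 rings.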

Homo sapiens [10] = organism: Homo sapiens; test: Selectivity ratio of IC50 for N-terminal GST-tagged full length recombinant human PDE4A1A to IC50 for N-terminal GST-tagged full length recombinant human PDE5A1 catalytic domain
[11] = Clearance in Wistar rat at 2 mg/kg, iv; format: ADME, organism-based; settings: in vivo
[12] = AUC (0 to 24 hrs) in Wistar rat at 15 mg/kg, po; format: ADME, organism-based; set-up: time < 24 hr, dose 15 mg/kg, route oral; settings: in vivo
Outline: (§1)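 Male Wistar rats (228−249 g) fasted 12 h, dosed orally in 0.5% methylcellulose. Blood drawn at 0, 0.5, 1, 1.5, 2, 4, 6, 12 and 24 h; plasma separated by centrifugation at 4 °C, stored at −80 °C, drug measured by LC–MS/MS, and PK parameters computed from the concentration–time data.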

[13] = Cmax in Wistar rat at 15 mg/kg, po; format: ADME, organism-based; set-up: dose 15 mg/kg, route oral; settings: in vivo
[14] = AUC (0 to 24 hrs) in Wistar rat at 2 mg/kg, iv; format: ADME, organism-based; set-up: time < 24 hr, dose 2 mg/kg, route intravenous; settings: in vivo
[15] = biological target: cGMP-specific 3',5'-cyclic phosphodiesterase (Homo sapiens, UniProt O76074); test: Inhibition of N-terminal GST-tagged full length recombinant human PDE5A1 catalytic domain expressed in Baculovirus infected Sf9 insect cells using FAM-cGMP as substrate after 1 hr by fluorescence polarization assay
[16] = Oral bioavailability in Wistar rat at 15 mg/kg; format: ADME, organism-based; settings: in vivo
[17] = Volume of distribution at steady state in Wistar rat at 2 mg/kg, iv; format: ADME, organism-based; settings: in vivo, read-out: Vdss
Homo sapiens [18] = organism: Homo sapiens; test: Selectivity ratio of IC50 for N-terminal GST-tagged full length recombinant human PDE6C to IC50 for N-terminal GST-tagged full length recombinant human PDE5A1 catalytic domain
Homo sapiens [19] = organism: Homo sapiens; test: Selectivity ratio of IC50 for N-terminal GST-tagged full length recombinant human PDE11A to IC50 for N-terminal GST-tagged full length recombinant human PDE5A1 catalytic domain
[20] = MRT in Wistar rat at 2 mg/kg, iv; format: ADME, organism-based; settings: in vivo
Rattus norvegicus [21] = test: (§2) AUC (0 to infinity) in Wistar rat at 15 mg/kg, po; format: ADME, organism-based; set-up: dose 15 mg/kg, route oral, time infinity; settings: in vivo; outline: as §1
[22] = biological target: Dual 3',5'-cyclic-AMP and -GMP phosphodiesterase 11A (Homo sapiens, UniProt Q9HCR9); test: Inhibition of N-terminal GST-tagged full length recombinant human PDE11A expressed in Baculovirus infected Sf9 insect cells using FAM-cAMP as substrate after 1 hr by fluorescence polarization assay
Oryctolagus cuniculus = test: Vasorelaxant activity in iv dosed New Zealand rabbit assessed as induction of ICP change in response to electrically pelvic nerve stimulation administered as bolus dose; format: functional
[23] = biological target: 3',5'-cyclic-AMP phosphodiesterase 4A (Homo sapiens) (UniProt P27815); test: Inhibition of N-terminal GST-tagged full length recombinant human PDE4A1A expressed in Baculovirus infected Sf9 insect cells at 1.5 uM using FAM-cAMP as substrate after 1 hr by fluorescence polarization assay relative to control
[24] = MRT in Wistar rat at 15 mg/kg, po; format: ADME, organism-based; settings: in vivo
[25] = biological target: Cone cGMP-specific 3',5'-cyclic phosphodiesterase subunit alpha' (Homo sapiens, UniProt P51160); test: Inhibition of N-terminal GST-tagged full length recombinant human PDE6C expressed in Baculovirus infected Sf9 insect cells using […] as substrate after 1 hr by fluorescence polarization assay
Rattus norvegicus [26] = test: Volume of distribution at steady state in Wistar rat at 15 mg/kg, po; format: ADME, organism-based; settings: in vivo
[27] = Tmax in Wistar rat at 15 mg/kg, po; format: ADME, organism-based; settings: in vivo
[28] = biological target: Dual specificity calcium/calmodulin-dependent 3',5'-cyclic nucleotide phosphodiesterase 1A (Homo sapiens) (UniProt P54750); test: Inhibition of N-terminal GST-tagged full length recombinant human PDE1A expressed in Baculovirus infected Sf9 insect cells at 8 uM using FAM-cAMP as substrate after 1 hr by fluorescence polarization assay relative to control
[29] = Tmax in Wistar rat at 2 mg/kg, iv; format: ADME, organism-based; settings: in vivo
[30] = Half life in Wistar rat at 2 mg/kg, iv; format: ADME, organism-based; settings: in vivo
[31] = Clearance in Wistar rat at 15 mg/kg, po; format: ADME, organism-based; settings: in vivo
[32] = biological target: cGMP-inhibited 3',5'-cyclic phosphodiesterase 3B (Homo sapiens) (UniProt Q13370); test: Inhibition of N-terminal GST-tagged recombinant human PDE3B (592 end residues) expressed in Baculovirus infected Sf9 insect cells at 6 uM using FAM-cAMP as substrate after 1 hr by fluorescence polarization assay relative to control
[33] = biological target: 3',5'-cyclic-AMP phosphodiesterase 4A (Homo sapiens) (UniProt P27815); test: Inhibition of N-terminal GST-tagged full length recombinant human PDE4A1A expressed in Baculovirus infected Sf9 insect cells at 1 uM using FAM-cAMP as substrate after 1 hr by fluorescence polarization assay relative to control
[34] = biological target: Dual specificity calcium/calmodulin-dependent 3',5'-cyclic nucleotide phosphodiesterase 1A (Homo sapiens) (UniProt P54750); test: Inhibition of N-terminal GST-tagged full length recombinant human PDE1A expressed in Baculovirus infected Sf9 insect cells at 6 uM using FAM-cAMP as substrate after 1 hr by fluorescence polarization assay relative to control
[35] = as §2; format: ADME, organism-based; set-up: dose 15 mg/kg, route oral, time infinity; settings: Wistar, in vivo; outline: as §1
[36] = biological target: cGMP-dependent 3',5'-cyclic phosphodiesterase (Homo sapiens) (UniProt O00408); test: Inhibition of N-terminal FLAG-tagged human PDE2A1 (2 to 941 residues) expressed in Baculovirus infected Sf9 insect cells at 6 uM using FAM-cAMP as substrate after 1 hr by fluorescence polarization assay relative to control

cGMP-dependent 3',5'-cyclic phosphodiesterase (Homo sapiens), sequence (O00408 whole entry, the tested form may be a part): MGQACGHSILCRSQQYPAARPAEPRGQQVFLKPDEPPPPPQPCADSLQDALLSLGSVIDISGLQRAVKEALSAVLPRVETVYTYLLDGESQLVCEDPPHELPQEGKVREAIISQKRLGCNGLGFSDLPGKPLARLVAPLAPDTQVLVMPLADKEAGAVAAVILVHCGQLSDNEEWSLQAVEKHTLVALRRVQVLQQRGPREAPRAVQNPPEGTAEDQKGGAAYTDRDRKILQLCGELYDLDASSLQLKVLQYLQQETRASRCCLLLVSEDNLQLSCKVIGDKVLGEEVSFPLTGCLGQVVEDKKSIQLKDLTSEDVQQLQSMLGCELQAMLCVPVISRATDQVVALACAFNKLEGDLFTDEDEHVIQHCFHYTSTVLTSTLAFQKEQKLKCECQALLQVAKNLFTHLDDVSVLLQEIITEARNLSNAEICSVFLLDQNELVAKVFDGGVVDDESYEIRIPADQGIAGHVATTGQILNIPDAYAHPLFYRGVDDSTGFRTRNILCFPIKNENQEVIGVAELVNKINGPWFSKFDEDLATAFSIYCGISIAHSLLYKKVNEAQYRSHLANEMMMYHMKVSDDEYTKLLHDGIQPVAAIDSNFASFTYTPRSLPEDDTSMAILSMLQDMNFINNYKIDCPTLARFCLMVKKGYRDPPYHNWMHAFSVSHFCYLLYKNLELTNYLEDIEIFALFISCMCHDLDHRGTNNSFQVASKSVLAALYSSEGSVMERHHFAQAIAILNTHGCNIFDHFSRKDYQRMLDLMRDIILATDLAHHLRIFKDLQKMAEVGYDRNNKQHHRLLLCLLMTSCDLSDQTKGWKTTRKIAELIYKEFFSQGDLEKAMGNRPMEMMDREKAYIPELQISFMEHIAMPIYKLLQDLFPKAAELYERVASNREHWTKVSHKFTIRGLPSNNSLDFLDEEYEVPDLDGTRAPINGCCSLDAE
Cone cGMP-specific 3',5'-cyclic phosphodiesterase subunit alpha', sequence (P51160 whole entry): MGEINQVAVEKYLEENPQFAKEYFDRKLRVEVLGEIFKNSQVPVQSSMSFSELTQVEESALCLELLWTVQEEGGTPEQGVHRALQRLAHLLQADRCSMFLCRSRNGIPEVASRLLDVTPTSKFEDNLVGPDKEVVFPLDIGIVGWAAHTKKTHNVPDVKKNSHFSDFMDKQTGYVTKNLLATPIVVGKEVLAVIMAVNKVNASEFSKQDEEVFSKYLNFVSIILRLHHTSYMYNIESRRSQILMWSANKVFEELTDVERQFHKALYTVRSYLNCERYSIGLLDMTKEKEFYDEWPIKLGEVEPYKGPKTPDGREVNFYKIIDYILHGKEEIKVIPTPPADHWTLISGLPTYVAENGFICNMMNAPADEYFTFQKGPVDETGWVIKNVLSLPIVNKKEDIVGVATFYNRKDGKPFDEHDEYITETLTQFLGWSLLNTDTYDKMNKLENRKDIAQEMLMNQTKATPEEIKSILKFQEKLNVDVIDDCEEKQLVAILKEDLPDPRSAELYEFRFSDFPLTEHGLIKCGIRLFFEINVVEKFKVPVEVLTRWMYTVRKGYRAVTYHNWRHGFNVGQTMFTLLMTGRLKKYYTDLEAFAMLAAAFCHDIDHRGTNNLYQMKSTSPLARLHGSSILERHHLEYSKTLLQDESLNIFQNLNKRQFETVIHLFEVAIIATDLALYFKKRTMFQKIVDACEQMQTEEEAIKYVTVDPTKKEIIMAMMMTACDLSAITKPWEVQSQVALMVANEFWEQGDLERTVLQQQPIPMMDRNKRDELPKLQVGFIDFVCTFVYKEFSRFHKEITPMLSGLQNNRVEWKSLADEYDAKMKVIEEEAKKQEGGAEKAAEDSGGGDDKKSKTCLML
Dual 3',5'-cyclic-AMP and -GMP phosphodiesterase 11A, sequence (Q9HCR9 whole entry): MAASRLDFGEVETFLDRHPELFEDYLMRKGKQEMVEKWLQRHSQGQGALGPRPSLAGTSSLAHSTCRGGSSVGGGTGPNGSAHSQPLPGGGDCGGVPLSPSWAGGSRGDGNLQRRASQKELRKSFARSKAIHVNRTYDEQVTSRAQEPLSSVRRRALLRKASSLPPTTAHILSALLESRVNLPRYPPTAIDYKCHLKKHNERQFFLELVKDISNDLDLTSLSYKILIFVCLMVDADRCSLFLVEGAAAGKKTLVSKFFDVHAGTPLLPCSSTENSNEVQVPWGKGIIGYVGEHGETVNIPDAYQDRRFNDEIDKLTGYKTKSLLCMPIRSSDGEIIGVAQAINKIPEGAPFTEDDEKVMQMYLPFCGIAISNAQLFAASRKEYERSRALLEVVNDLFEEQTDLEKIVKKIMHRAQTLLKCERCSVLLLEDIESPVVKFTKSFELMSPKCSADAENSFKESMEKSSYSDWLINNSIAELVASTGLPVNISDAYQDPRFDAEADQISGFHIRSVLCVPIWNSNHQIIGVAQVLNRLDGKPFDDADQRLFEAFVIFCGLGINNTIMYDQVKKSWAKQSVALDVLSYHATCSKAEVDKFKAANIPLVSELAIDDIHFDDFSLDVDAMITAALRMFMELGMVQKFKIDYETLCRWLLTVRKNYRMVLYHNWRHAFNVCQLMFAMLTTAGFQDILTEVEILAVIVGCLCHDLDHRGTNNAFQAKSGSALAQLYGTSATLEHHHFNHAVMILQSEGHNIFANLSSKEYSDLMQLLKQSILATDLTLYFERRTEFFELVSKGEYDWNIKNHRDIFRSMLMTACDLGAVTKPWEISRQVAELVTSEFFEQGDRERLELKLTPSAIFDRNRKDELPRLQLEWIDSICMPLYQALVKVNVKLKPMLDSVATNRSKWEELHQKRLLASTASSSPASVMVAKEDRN
3',5'-cyclic-AMP phosphodiesterase 4A (Homo sapiens), sequence (P27815 whole entry): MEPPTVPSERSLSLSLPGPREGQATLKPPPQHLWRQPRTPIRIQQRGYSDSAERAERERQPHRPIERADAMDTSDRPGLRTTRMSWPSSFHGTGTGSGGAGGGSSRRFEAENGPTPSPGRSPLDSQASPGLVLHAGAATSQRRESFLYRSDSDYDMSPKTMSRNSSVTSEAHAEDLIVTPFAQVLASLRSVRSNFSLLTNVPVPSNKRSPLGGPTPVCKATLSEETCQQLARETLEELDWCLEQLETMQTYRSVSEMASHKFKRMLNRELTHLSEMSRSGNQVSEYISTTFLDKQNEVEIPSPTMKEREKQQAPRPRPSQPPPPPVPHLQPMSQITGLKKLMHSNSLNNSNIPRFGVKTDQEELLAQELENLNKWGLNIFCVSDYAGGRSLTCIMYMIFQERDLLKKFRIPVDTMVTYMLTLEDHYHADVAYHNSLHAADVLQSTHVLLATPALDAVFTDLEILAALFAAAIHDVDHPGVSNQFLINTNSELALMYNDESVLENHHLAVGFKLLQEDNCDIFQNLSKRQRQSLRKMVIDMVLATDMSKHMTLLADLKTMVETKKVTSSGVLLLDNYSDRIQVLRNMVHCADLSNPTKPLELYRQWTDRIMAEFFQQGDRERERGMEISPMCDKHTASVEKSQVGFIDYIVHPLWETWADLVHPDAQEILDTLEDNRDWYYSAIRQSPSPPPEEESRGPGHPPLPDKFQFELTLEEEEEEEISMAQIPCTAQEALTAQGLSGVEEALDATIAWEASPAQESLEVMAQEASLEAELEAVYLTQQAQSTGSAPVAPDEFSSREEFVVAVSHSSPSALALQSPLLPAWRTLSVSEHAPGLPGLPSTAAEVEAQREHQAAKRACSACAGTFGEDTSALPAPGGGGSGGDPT
Dual specificity calcium/calmodulin-dependent 3',5'-cyclic nucleotide phosphodiesterase 1A (Homo sapiens), sequence (P54750 whole entry): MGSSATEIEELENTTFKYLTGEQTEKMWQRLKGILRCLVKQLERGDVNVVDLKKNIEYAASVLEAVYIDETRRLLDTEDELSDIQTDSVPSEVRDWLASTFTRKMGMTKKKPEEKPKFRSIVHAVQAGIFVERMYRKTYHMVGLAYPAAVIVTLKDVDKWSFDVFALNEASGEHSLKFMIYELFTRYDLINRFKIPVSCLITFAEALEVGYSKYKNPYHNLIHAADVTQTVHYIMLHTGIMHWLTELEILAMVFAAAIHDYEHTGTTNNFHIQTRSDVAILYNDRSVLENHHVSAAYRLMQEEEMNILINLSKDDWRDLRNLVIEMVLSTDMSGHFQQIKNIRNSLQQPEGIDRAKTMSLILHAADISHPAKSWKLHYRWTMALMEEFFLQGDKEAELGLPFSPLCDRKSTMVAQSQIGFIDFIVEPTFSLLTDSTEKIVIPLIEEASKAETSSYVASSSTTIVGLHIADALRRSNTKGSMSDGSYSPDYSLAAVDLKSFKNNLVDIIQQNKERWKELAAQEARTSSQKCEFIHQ

Cmax [3] [ng/mL] | Ratio IC50 (Homo sapiens [4]) | half-life [5] [h] | Ratio IC50 (Homo sapiens [6]) | Ratio IC50 (Homo sapiens [8]) | AUC(0-inf) [9] [ng·h/mL] | Ratio IC50 (Homo sapiens [10]) | clearance [11] [mL/min/kg] | AUC(0-t) at 24 h [12] [ng·h/mL] | Cmax [13] [ng/mL] | AUC(0-t) at 24 h [14] [ng·h/mL] | IC50 [15] [nM] | bioavailability [16] [%] | Vd [17] [L/kg] | Ratio IC50 (Homo sapiens [18]) | Ratio IC50 (Homo sapiens [19]) | MRT [20] [h] | IC50 [22] [nM] | Structure (SMILES) | Activity (Thoracic aorta) [%] | ED50 (Oryctolagus cuniculus) [mg/kg] | also measured
308 | > 10000 | 4.3 | > 10000 | > 10000 | 125 | > 2500 | 287 | 225 | 27.5 | 121 | 0.52 | 24.7 | 72.7 | 2.5 | 5.2 | 2.9 | 2.7 | CCc1ccc([C@@H]2c3[nH]c4ccccc4c(=O)c3CN2c2ncc(-c3ccccn3)cn2)s1 | >90 | 0.0217 | inhibition [1]: 81%; inhibition [2]: 39%; inhibition [7]: 7%; AUC (Rattus norvegicus [21]): 231.9 ng·h/mL; inhibition [23]: 10%; MRT [24]: 6.7 h; IC50 [25]: 1.2 nM; Vdss (Rattus norvegicus [26]): 181.3 L/kg; Tmax [27]: 2.8 h; inhibition [28]: 9.5%; Tmax [29]: 6 min; half-life [30]: 1.9 h
89.2 | > 10000 | 7.8 | > 10000 | > 10000 | 69.3 | > 2500 | 533 | 312 | 46.9 | 67.9 | 0.39 | 66.3 | 124 | 3.9 | 13.1 | 3.1 | 5.1 | CCc1ccc([C@@H]2c3[nH]c4ccccc4c(=O)c3CN2c2ncc(-c3ccccn3)cn2)o1 | >90 | 0.0242 | CL/F [31]: 550 mL/min/kg; inhibition [32]: 9.5%; inhibition [33]: 18%; inhibition [34]: 6%; AUC(0-inf) [35]: 344 ng·h/mL; inhibition [36]: 49%; MRT [24]: 9.4 h; IC50 [25]: 1.5 nM; Vdss (Rattus norvegicus [26]): 420.9 L/kg; Tmax [27]: 1.3 h; Tmax [29]: 6 min; half-life [30]: 2.9 h
